Data from ChEMBL document CHEMBL3120060, “Synthesis, in vitro anticancer evaluation and in silico studies of novel imidazo[2,1-b]thiazole derivatives bearing pyrazole moieties” (2014).

Legend:
Assay type in all cases: functional
[1] = test system: SF-295; assay: Cytotoxicity against human SF295 cells assessed as cell growth at 10 uM after 48 hrs by SRB assay; conditions: SF-295, 48 h, read-out: Activity
Summary of the method: (§1)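 NCI-60 single-dose screen. Cell lines grown in RPMI 1640 with 5% FBS and 2 mM L-glutamine, plated at 5000–40,000 cells/well according to doubling time, then preincubated 24 h at 37 °C in 5% CO2. Compounds dissolved in DMSO, tested at 10^-5 M for 48 h. Adherent cells fixed with cold TCA (10% final) and stained with 0.4% SRB in 1% acetic acid. Growth expressed as percent of untreated control.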

[2] = test system: HCT-15; assay: Cytotoxicity against human HCT15 cells assessed as cell growth at 10 uM after 48 hrs by SRB assay; conditions: HCT-15, 48 h, read-out: Activity; summary of the method: as §1
[3] = test system: HCT-116; assay: Cytotoxicity against human HCT116 cells assessed as cell growth at 10 uM after 48 hrs by SRB assay; conditions: HCT-116, 48 h, read-out: Activity; summary of the method: as §1
[4] = test system: NCI-H522; assay: Cytotoxicity against human NCI-H522 cells assessed as cell growth at 10 uM after 48 hrs by SRB assay; conditions: NCI-H522, 48 h, read-out: Activity; summary of the method: as §1
[5] = test system: NCI-H460; assay: Cytotoxicity against human NCI-H460 cells assessed as cell growth at 10 uM after 48 hrs by SRB assay; conditions: NCI-H460, 48 h, read-out: Activity; summary of the method: as §1
[6] = test system: HOP-92; assay: Cytotoxicity against human HOP92 cells assessed as cell growth at 10 uM after 48 hrs by SRB assay; conditions: HOP-92, 48 h, read-out: Activity; summary of the method: as §1
[7] = test system: HOP-62; assay: Cytotoxicity against human HOP62 cells assessed as cell growth at 10 uM after 48 hrs by SRB assay; conditions: HOP-62, 48 h, read-out: Activity; summary of the method: as §1
[8] = test system: RPMI-8226; assay: Cytotoxicity against human RPMI8226 cells assessed as cell growth at 10 uM after 48 hrs by SRB assay; conditions: RPMI-8226, 48 h, read-out: Activity; summary of the method: as §1
[9] = test system: HL-60(TB); assay: Cytotoxicity against human HL-60(TB) cells assessed as cell growth at 10 uM after 48 hrs by SRB assay; conditions: HL-60, 48 h, read-out: Activity
Summary of the method: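 NCI-60 single-dose screen: cells grown in RPMI 1640 with 5% FBS and 2 mM L-glutamine, plated at 5000–40,000 cells/well, preincubated 24 h at 37 °C, 5% CO2. Compound dissolved in DMSO, tested at 10^-5 M for 48 h. Cells TCA-fixed, sulforhodamine B stained. Growth expressed as percent of untreated control, referenced to time-zero plates.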

[10] = test system: CCRF-CEM; assay: Cytotoxicity against human CCRF-CEM cells assessed as cell growth at 10 uM after 48 hrs by SRB assay; conditions: read-out: Activity; summary of the method: as §1
[11] = test system: MDA-MB-468; assay: Cytotoxicity against human MDA-MB-468 cells assessed as cell growth at 10 uM after 48 hrs by SRB assay; conditions: MDA-MB-468, 48 h, read-out: Activity; summary of the method: as §1
[12] = test system: T47D; assay: Cytotoxicity against human T47D cells assessed as cell growth at 10 uM after 48 hrs by SRB assay; conditions: read-out: Activity
Summary of the method: (§2)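 NCI-60 single-dose screen at 10^-5 M. Adherent lines are grown in RPMI 1640 with 5% FBS and 2 mM L-glutamine, seeded at 5000–40,000 cells/well by doubling time, and preincubated 24 h at 37 °C in 5% CO2. Drug is added from DMSO stock diluted in medium, then 48 h. Cells are fixed in cold TCA (final 10%) for 60 min and stained with 0.4% SRB in 1% acetic acid. Growth is expressed as % of untreated control using time-zero plates.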

[13] = Cytotoxicity against human Hs578T cells assessed as cell growth at 10 uM after 48 hrs by SRB assay; conditions: Hs-578T, read-out: Activity; summary of the method: as §1
[14] = test system: DU-145; assay: Cytotoxicity against human DU145 cells assessed as cell growth at 10 uM after 48 hrs by SRB assay; conditions: DU-145, 48 h, read-out: Activity; summary of the method: as §1
[15] = test system: TK-10; assay: Cytotoxicity against human TK10 cells assessed as cell growth at 10 uM after 48 hrs by SRB assay; conditions: TK-10, 48 h, read-out: Activity; summary of the method: as §2
[16] = test system: SN12C; assay: Cytotoxicity against human SN12C cells assessed as cell growth at 10 uM after 48 hrs by SRB assay; conditions: read-out: Activity; summary of the method: as §1
[17] = test system: RXF 393; assay: Cytotoxicity against human RXF393 cells assessed as cell growth at 10 uM after 48 hrs by SRB assay; conditions: RXF 393, 48 h, read-out: Activity; summary of the method: as §1
[18] = test system: 786-0; assay: Cytotoxicity against human 786-0 cells assessed as cell growth at 10 uM after 48 hrs by SRB assay; conditions: 786-0, 48 h, read-out: Activity; summary of the method: as §1
[19] = test system: SK-OV-3; assay: Cytotoxicity against human SKOV3 cells assessed as cell growth at 10 uM after 48 hrs by SRB assay; conditions: SK-OV-3, 48 h, read-out: Activity; summary of the method: as §1
[20] = Cytotoxicity against human OVCAR5 cells assessed as cell growth at 10 uM after 48 hrs by SRB assay; conditions: OVCAR-5, 48 h, read-out: Activity; summary of the method: as §1
[21] = test system: OVCAR-3; assay: Cytotoxicity against human OVCAR3 cells assessed as cell growth at 10 uM after 48 hrs by SRB assay; conditions: OVCAR-3, 48 h, read-out: Activity; summary of the method: as §1
[22] = test system: UACC-62; assay: Cytotoxicity against human UACC62 cells assessed as cell growth at 10 uM after 48 hrs by SRB assay; conditions: UACC-62, 48 h, read-out: Activity; summary of the method: as §2
[23] = test system: SK-MEL-5; assay: Cytotoxicity against human SK-MEL-5 cells assessed as cell growth at 10 uM after 48 hrs by SRB assay; conditions: SK-MEL-5, 48 h, read-out: Activity; summary of the method: as §1
[24] = test system: SK-MEL-28; assay: Cytotoxicity against human SK-MEL-28 cells assessed as cell growth at 10 uM after 48 hrs by SRB assay; conditions: SK-MEL-28, 48 h, read-out: Activity; summary of the method: as §1
[25] = test system: M14; assay: Cytotoxicity against human M14 cells assessed as cell growth at 10 uM after 48 hrs by SRB assay; conditions: M14, 48 h, read-out: Activity; summary of the method: as §1
[26] = test system: Malme-3M; assay: Cytotoxicity against human MALME-3M cells assessed as cell growth at 10 uM after 48 hrs by SRB assay; conditions: read-out: Activity; summary of the method: as §1
[27] = test system: U-251; assay: Cytotoxicity against human U251 cells assessed as cell growth at 10 uM after 48 hrs by SRB assay; conditions: U-251, 48 h, read-out: Activity; summary of the method: as §2
[28] = test system: SNB-75; assay: Cytotoxicity against human SNB75 cells assessed as cell growth at 10 uM after 48 hrs by SRB assay; conditions: SNB-75, 48 h, read-out: Activity; summary of the method: as §1

Row | SMILES | growth at 10 µM [2] [%] | growth at 10 µM [3] [%] | growth at 10 µM [4] [%] | growth at 10 µM [5] [%] | growth at 10 µM [6] [%] | growth at 10 µM [7] [%] | growth at 10 µM [8] [%] | growth at 10 µM [9] [%] | growth at 10 µM [10] [%] | growth at 10 µM [11] [%] | growth at 10 µM [12] [%] | growth at 10 µM [13] [%] | growth at 10 µM [14] [%] | growth at 10 µM [15] [%] | growth at 10 µM [16] [%] | growth at 10 µM [17] [%] | growth at 10 µM [18] [%] | growth at 10 µM [19] [%] | growth at 10 µM [20] [%] | growth at 10 µM [21] [%] | other results
1 | CC1=NN(c2cn3c(-c4ccc(Cl)cc4)csc3n2)C(=O)C1 | 88.7 | 97.1 | 84.5 | 103 | 73.6 | 97.5 | 75.9 | 92.5 | 84.4 | 97.9 | 73.7 | 101 | 105 | 98.8 | 90.9 | 104 | 94.1 | 100 | 106 | 106 | growth at 10 µM [1]: 85.6%; growth at 10 µM [22]: 81.9%; growth at 10 µM [23]: 92.4%; growth at 10 µM [24]: 96.3%; growth at 10 µM [25]: 96.2%; growth at 10 µM [26]: 102%; growth at 10 µM [27]: 91.7%; growth at 10 µM [28]: 65.3%
2 | O=C1CC(=O)N(c2cn3c(-c4ccc(Cl)cc4)csc3n2)N1 | 92.9 | 93.2 | 74.1 | 104 | 99.4 | 104 | 85 | 88.1 | 89.5 | 104 | 87.3 | 98.3 | 105 | 95 | 88.4 | 112 | 96.4 | 103 | 115 | 110 | growth at 10 µM [1]: 84.4%; growth at 10 µM [22]: 90.1%; growth at 10 µM [23]: 99.7%; growth at 10 µM [24]: 95.7%; growth at 10 µM [25]: 100%; growth at 10 µM [26]: 97.1%; growth at 10 µM [27]: 91.9%; growth at 10 µM [28]: 74.2%
3 | Cc1cc(C)n(-c2cn3c(-c4ccccc4)csc3n2)n1 | 95 | 101 | 88.4 | 104 | 86 | 91.4 | 93 | 105 | 95.4 | 102 | 87.2 | 106 | 105 | 124 | 96.5 | 93.4 | 98 | 89.9 | 95.4 | 101 | growth at 10 µM [1]: 77.5%; growth at 10 µM [22]: 89.4%; growth at 10 µM [23]: 94.2%; growth at 10 µM [24]: 102%; growth at 10 µM [25]: 95.4%; growth at 10 µM [26]: 94.1%; growth at 10 µM [27]: 94.7%; growth at 10 µM [28]: 64.1%
4 | O=C1CN2C(c3ccc(Cl)cc3)=CSC2=N1 | 93.3 | 97.1 | 87.5 | 106 | 111 | 107 | 89.2 | 94.2 | 91.5 | 106 | 92.1 | 111 | 102 | 79.9 | 94.9 | 111 | 94 | 98.2 | 97 | 105 | growth at 10 µM [1]: 80%; growth at 10 µM [22]: 88.7%; growth at 10 µM [23]: 105%; growth at 10 µM [24]: 95.7%; growth at 10 µM [25]: 97%; growth at 10 µM [26]: 99.3%; growth at 10 µM [27]: 94.3%; growth at 10 µM [28]: 75.8%
5 | CC1=NN(c2cn3c(-c4ccc(C)cc4)csc3n2)C(=O)C1 | 103 | 94.4 | 88.9 | 105 | 65.5 | 99.2 | 93.6 | 110 | 94 | 102 | 80.6 | 109 | 113 | 135 | 96.4 | 95.9 | 101 | 95.5 | 124 | 110 | growth at 10 µM [22]: 74.1%; growth at 10 µM [23]: 90%; growth at 10 µM [24]: 98.5%; growth at 10 µM [25]: 99.2%; growth at 10 µM [26]: 107%; growth at 10 µM [27]: 94.1%; growth at 10 µM [28]: 79.1%
6 | O=C1CN2C(c3ccccc3)=CSC2=N1 | 95.9 | 97.6 | 94.3 | 105 | 78 | 93.6 | 94.4 | 114 | 96.3 | 106 | 84.4 | 103 | 112 | 125 | 91.5 | 102 | 104 | 89.5 | 113 | 111 | growth at 10 µM [22]: 90.3%; growth at 10 µM [23]: 99.8%; growth at 10 µM [24]: 105%; growth at 10 µM [25]: 99.9%; growth at 10 µM [26]: 102%; growth at 10 µM [27]: 93.9%; growth at 10 µM [28]: 61%
7 | O=C1CC(=O)N(c2cn3c(-c4ccccc4)csc3n2)N1 | 91.2 | 95.5 | 74.9 | 104 | 63.5 | 85.9 | 93 | 120 | 98.7 | 102 | 82.7 | 101 | 106 | 131 | 92.2 | 89.7 | 104 | 86.8 | 104 | 99 | growth at 10 µM [22]: 85%; growth at 10 µM [23]: 89.6%; growth at 10 µM [24]: 96.4%; growth at 10 µM [25]: 101%; growth at 10 µM [26]: 141%; growth at 10 µM [27]: 84.2%; growth at 10 µM [28]: 63.1%
